Inconclusive results are not listed.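 Rule for the calls, unless noted: active = RAM network inhibition above 8.4% in each of two replicates, 3 SD over the compound average; inconclusive = above 8.4% inhibition in only one replicate; inactive = 8.4% inhibition or less in each replicate.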
Assays:
[1] = S. cerevisiae growth inhibition in permissive medium (OD615), pilot counter-assay for S. cerevisiae lifespan shortening project, permissive growth control (AID 705;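 active = growth inhibition above 25% in both replicates, a cutoff set 3 SD above the mean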); conditions: OD615, 24 h, at 10 µM, hits give high values
Procedure, shortened: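 System: Engineered DeaD yeast | Buffer or medium: SC raffinose/galactose permissive medium | Doses: 10 µM single dose, 0.25% DMSO | Times: 24 h exposure, 30 °C | Measured by: OD615 turbidity read | Read-out: Yeast growth inhibition indicated by reduced 24 h OD615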

[2] = S. cerevisiae growth inhibition in restrictive medium, OD615, pilot screen, restrictive growth control, yeast lifespan reduction project (AID 706;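 active = growth inhibition above a set limit, 3 SD over mean compound inhibition, in both replicates, cut at about 43% in these data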;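 note: modified DeaD lifespan yeast strain shifted to restrictive glucose medium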); conditions: OD615, 48 h, at 10 µM, hits give high values
Procedure, shortened: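 Assay system: engineered S. cerevisiae DeaD strain; Buffer or medium: CSMM-D glucose medium; Dosing: 10 µM compound, 0.25% DMSO; Times: cell pre-growth 4 h, compound exposure 48 h, 30 °C; Detection: absorbance (optical density) measured at 615 nm.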

[3] = doxorubicin toxicity protection in MRP-1 cells – H69AR cells, CellTiter-Glo, duplicate, MRP-1 activator project, pilot screen (AID 807;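 active = viability increase at or above a cutoff of the median across tested compounds plus 3 SD, cut at about 8.5% in these data, passing the limit was not always enough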;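 note: compound pretreatment 18-22 h then 72 h combined with doxorubicin; 0% = doxorubicin alone and 100% = vehicle without doxorubicin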); conditions: H69AR viability with doxorubicin, CellTiter-Glo luminescence; at 10 µM; hits give high values
[4] = viability of HCT116 without oncogenic beta-catenin – human colon tumor cells, pilot screen (AID 823;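 active = cell viability at or below a set limit in both duplicate runs, the limit being the all-compound median minus 4 SD, cut at about 23% in these data, passing the limit was not always enough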;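 note: 0% = wells killed by 20 µM Hyamine and 100% = untreated DMSO cell wells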); conditions: HCT116 beta-catenin knockout viability, CellTiter-Glo, 60 h; at 10 µM; hits give low values
[5] = viability of PTEN-null HCT116 cells – cell-based, HCT116 clonal line, CellTiter-Glo, pilot screen (AID 824;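 active = viability at or below 27.92% in each of two runs, the all-compound median minus 4 SD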;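 note: 0% = 20 µM Hyamine control and 100% = vehicle cell control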); conditions: HCT116 PTEN-deleted viability, 60 h, at 10 µM, hits give low values
[6] = RAM pathway blockade in budding yeast – dse1pr::URA3 reporter, 5-FOA selection, pilot screen (AID 869;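 active = inhibition over a set limit, the all-compound mean plus 3 SD, in both replicate runs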;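 note: 0% = DMSO wells with no growth and 100% = 10 µM 1-NA-PP1 with full growth; RAM network block rescues cells from 5-FOA so hits raise OD615 growth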); conditions: S. cerevisiae dse1pr::URA3 5-FOA growth, OD615, 2 d; at 10 µM; hits give high values; strain carries analog-sensitive mutant Cbk1 kinase
[7] = RAM signaling pathway blockade in yeast – S. cerevisiae, Pdr1DBD-CYC8 efflux-inhibited sensitized strain, primary screen (AID 1298);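 note: 0% = DMSO untreated cells without growth and 100% = 10 µM 1-NA-PP1 full growth; higher means more yeast growth rescued from 5-FOA killing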; conditions: S. cerevisiae cbk1-as DSE1-URA3 strain, 5-FOA growth OD615, 2 d; at 50 µM; hits give high values

Cc1cccc(OCc2nnc(SCC(=O)Nc3ccc(C)c(C)c3)o2)c1
inactive: growth inhibition [1] -5.54% | growth inhibition [2] 1.43% | viability increase [3] -2.67% | viability [4] 102% | viability [5] 94.2% | inhibition [6] 4.2% | RAM network inhibition [7] 1.73%

O=C(C1CCC(CNc2c(N3CCCCC3)c(=O)c2=O)CC1)N1CCN(c2ccccn2)CC1 (stereo not drawn)
inactive: growth inhibition [1] -4.55% | growth inhibition [2] -1.08% | viability increase [3] -0.36% | viability [4] 102% | viability [5] 99.1% | inhibition [6] -0.5% | RAM network inhibition [7] 4.92%

O=C(CSc1nc2c(c(=O)n1-c1ccc(Cl)cc1)SCC2)Nc1ccc2c(c1)OCCO2
inactive: growth inhibition [1] -7.54% | growth inhibition [2] 10.9% | viability increase [3] -2.7% | viability [4] 92% | viability [5] 84.8% | inhibition [6] 2.02% | RAM network inhibition [7] 4.16%

COc1ccc(-c2nc(CS(=O)CC(=O)NCc3ccco3)c(C)o2)cc1OC (stereo not drawn)
inactive: growth inhibition [1] 1.38% | growth inhibition [2] -5.82% | viability increase [3] -4.57% | viability [4] 83.4% | viability [5] 84.6% | inhibition [6] 0.205% | RAM network inhibition [7] 4.18%

CCCS(=O)(=O)NCc1cn2c(C)csc2n1
inactive: growth inhibition [1] -0.385% | growth inhibition [2] 17.2% | viability increase [3] -2.28% | viability [4] 102% | viability [5] 92.6% | inhibition [6] 2.58% | RAM network inhibition [7] 5.52%

Cc1onc(-c2ccccc2)c1C(=O)NC(C)C
inactive: growth inhibition [1] -11.8% | growth inhibition [2] -8.11% | viability increase [3] 0.11% | viability [4] 105% | viability [5] 98.8% | inhibition [6] 0.105% | RAM network inhibition [7] 3.45%

Cc1cnc(N)c2c(=O)oc3ccccc3c12
inactive: growth inhibition [1] -0.41% | growth inhibition [2] 24.5% | viability increase [3] -4.45% | viability [4] 103% | viability [5] 92.8% | inhibition [6] 1.61% | RAM network inhibition [7] 1.88%

O=C(c1cnn2ccccc12)N1CCc2ccccc21
inactive: growth inhibition [1] 0.67% | growth inhibition [2] -5.48% | viability increase [3] -2.13% | viability [4] 97.9% | viability [5] 91.9% | inhibition [6] 1.33% | RAM network inhibition [7] 1.54%

N#Cc1cn(CC(=O)NCC2CCCO2)c2ccccc12 (stereo not drawn)
inactive: growth inhibition [1] 1.68% | growth inhibition [2] -3% | viability increase [3] -1.75% | viability [4] 93.1% | viability [5] 91.4% | inhibition [6] 1.1% | RAM network inhibition [7] 5.31%

CCOC(=O)c1ccc(Nc2cc(C)nc(-c3ccccc3O)n2)cc1
inactive: growth inhibition [1] -6.03% | growth inhibition [2] -3.53% | viability increase [3] 1.42% | viability [4] 78.5% | viability [5] 75.8% | inhibition [6] -0.345% | RAM network inhibition [7] 1.54%

CCOC(=O)c1ccc(NC(=O)CSc2nnc(Cn3c(=O)sc4ccccc43)n2C)cc1
inactive: growth inhibition [1] -8.11% | growth inhibition [2] 12% | viability increase [3] -2.6% | viability [4] 94.1% | viability [5] 88.5% | inhibition [6] 0.665% | RAM network inhibition [7] 3.59%

Cc1ccc(C2CC(c3ccc(F)cc3)Nc3nc(N)nn32)cc1 (stereo not drawn)
inactive: growth inhibition [1] -3.28% | growth inhibition [2] 5.93% | viability increase [3] -3.44% | viability [4] 99.8% | viability [5] 86.7% | inhibition [6] 0.25% | RAM network inhibition [7] 2.86%

CCn1ccc(C(=O)Nc2ccc(Cl)cn2)n1
inactive: growth inhibition [1] -9.65% | growth inhibition [2] 11.6% | viability increase [3] -1.34% | viability [4] 93.6% | viability [5] 93.9% | inhibition [6] 1.48% | RAM network inhibition [7] 3.03%

CCCCc1ccc(NC(=O)OC)cc1
inactive: growth inhibition [1] 1.49% | growth inhibition [2] 10.8% | viability increase [3] 3.48% | viability [4] 104% | viability [5] 90.6% | inhibition [6] 2.21% | RAM network inhibition [7] -2%

CCCC(=O)C1=C(O)C(C(=O)OC)C(C)(C)CC1=N (stereo not drawn)
inactive: growth inhibition [1] 1.4% | growth inhibition [2] -3.15% | viability increase [3] -0.38% | viability [4] 100% | viability [5] 101% | inhibition [6] 1.01% | RAM network inhibition [7] -0.57%

COc1cccc(NC(=O)CSc2ncnc3c2oc2ccccc23)c1
inactive: growth inhibition [1] -12.8% | growth inhibition [2] 6.07% | viability increase [3] -2.19% | viability [4] 94.2% | viability [5] 87.3% | inhibition [6] 2.46% | RAM network inhibition [7] 4.42%

O=C(Cn1cnc2c(nnn2-c2ccccc2)c1=O)NCCc1ccccc1
inactive: growth inhibition [1] -0.435% | growth inhibition [2] -10.4% | viability increase [3] -1.04% | viability [4] 105% | viability [5] 100% | inhibition [6] 0.75% | RAM network inhibition [7] 3.12%

CCS(=O)(=O)NCCc1csc(-c2cccnc2)n1
inactive: growth inhibition [1] -1.29% | growth inhibition [2] -6.54% | viability increase [3] -0.37% | viability [4] 102% | viability [5] 102% | inhibition [6] 2.48% | RAM network inhibition [7] 6.14%

CCOC(=O)CN1CC23C=CC(O2)C(C(=O)NCc2ccccc2OC)C3C1=O (stereo not drawn)
inactive: growth inhibition [1] 1.34% | growth inhibition [2] 8.84% | viability increase [3] -3.18% | viability [4] 103% | viability [5] 102% | inhibition [6] 2.3% | RAM network inhibition [7] 0.15%

COc1ccc(N=C(N(C)C)P(=O)(N(C)C)N(C)C)cc1
inactive: growth inhibition [1] -5.46% | growth inhibition [2] 0.105% | viability increase [3] -1.44% | viability [4] 103% | viability [5] 98.4% | inhibition [6] 0.22% | RAM network inhibition [7] 6.63%

Cc1cccc(Cn2c(N(C)Cc3ccccc3)nc3c2c(=O)[nH]c(=O)n3C)c1
inactive: growth inhibition [1] -0.355% | growth inhibition [2] -7.32% | viability increase [3] -2.61% | viability [4] 75.6% | viability [5] 64.8% | inhibition [6] 2.08% | RAM network inhibition [7] 2.26%

COc1ccc(N2CSC3=C(C#N)C(c4cccc(OC)c4OC)CC(=O)N3C2)cc1 (stereo not drawn)
inactive: growth inhibition [1] -1.74% | growth inhibition [2] 26.5% | viability increase [3] -4.01% | viability [4] 95.6% | viability [5] 92.6% | inhibition [6] 1.48% | RAM network inhibition [7] 3.83%

CCCOc1ccc(S(=O)(=O)NCc2ccc(OC)cc2)cc1
inactive: growth inhibition [1] -0.685% | growth inhibition [2] -1.88% | viability increase [3] -1.41% | viability [4] 103% | viability [5] 103% | inhibition [6] 0.925% | RAM network inhibition [7] 7.26%

COc1ccc(Nc2nc(C)cc(C)c2C#N)cc1OC
inactive: growth inhibition [1] -2.02% | growth inhibition [2] 5.43% | viability increase [3] 1.79% | viability [4] 107% | viability [5] 107% | inhibition [6] 0.715% | RAM network inhibition [7] 1.79%
